Results taken from ChEMBL document CHEMBL1671627, “Increasing trends in antimicrobial resistance among clinically important anaerobes and Bacteroides fragilis isolates causing nosocomial infections: emerging resistance to carbapenems” (2008).
≈ marks a conversion by molar mass, not a printed value.

Key:
Bacteroides fragilis [1] = experiment: Antibacterial activity against Bacteroides fragilis assessed as susceptible isolates by CLSI agar dilution method in presence of clavulanate; type: functional
In short: (§1)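 Agar dilution per CLSI guidelines on nonduplicate anaerobic bloodstream isolates collected at NTUH, January to December 2006. Isolates were spotted by Steers replicator onto supplemented Brucella blood agar and incubated anaerobically for 48 h at 35°C. MIC was the lowest drug concentration that inhibited growth. B. fragilis ATCC 25285, B. thetaiotaomicron ATCC 29741 and E. lentum ATCC 43055 were run as QC in each run.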

Bacteroides uniformis [2] = experiment: Antibacterial activity against beta-lactamase producing Bacteroides uniformis by CLSI agar dilution method in presence of clavulanate; type: functional; in short: as §1
Bacteroides caccae [3] = experiment: Antibacterial activity against beta-lactamase producing Bacteroides caccae by CLSI agar dilution method in presence of clavulanate; type: functional; in short: as §1
Fusobacterium nucleatum [4] = experiment: Antibacterial activity against Fusobacterium nucleatum by CLSI agar dilution method in presence of clavulanate; type: functional; in short: as §1
Fusobacterium nucleatum [5] = experiment: Antibacterial activity against Fusobacterium nucleatum assessed as susceptible isolates by CLSI agar dilution method in presence of clavulanate; type: functional; in short: as §1
[6] = test system: Fusobacterium necrophorum; experiment: Antibacterial activity against Fusobacterium necrophorum assessed as susceptible isolates by CLSI agar dilution method in presence of clavulanate; type: functional; in short: as §1
[7] = test system: Prevotella melaninogenica; experiment: Antibacterial activity against Prevotella melaninogenica by CLSI agar dilution method in presence of clavulanate; type: functional; in short: as §1
Prevotella buccae [8] = experiment: Antibacterial activity against Prevotella buccae assessed as susceptible isolates by CLSI agar dilution method in presence of clavulanate; type: functional, Segatella buccae; in short: as §1
[9] = test system: Prevotella melaninogenica; experiment: Antibacterial activity against Prevotella melaninogenica assessed as resistant isolates by CLSI agar dilution method in presence of clavulanate; type: functional
In short: (§2)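 207 nonduplicate anaerobic blood isolates from patients with bloodstream infections at NTUH, collected January–December 2006. MICs were determined by agar dilution following CLSI guidelines. Inocula were applied with a Steers replicator onto supplemented Brucella blood agar and incubated 48 h at 35°C in an anaerobic chamber. MIC was the lowest concentration inhibiting growth. B. fragilis ATCC 25285, B. thetaiotaomicron ATCC 29741 and E. lentum ATCC 43055 served as controls in each run.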

Clostridium tertium = experiment: Antibacterial activity against beta-lactamase producing Clostridium tertium assessed as susceptible isolates by CLSI agar dilution method in presence of clavulanate; type: functional
In short: (§3)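 CLSI agar dilution MICs for anaerobic blood isolates (nonduplicate) collected from bloodstream-infection patients at a Taiwanese tertiary hospital, January–December 2006. Isolates were spotted by Steers replicator onto supplemented Brucella blood agar and incubated anaerobically for 48 h at 35°C. MIC was the lowest drug concentration inhibiting growth. Each run included B. fragilis ATCC 25285, B. thetaiotaomicron ATCC 29741 and E. lentum ATCC 43055 as quality-control strains.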

Clostridium septicum [10] = experiment: Antibacterial activity against beta-lactamase producing Clostridium septicum assessed as resistant isolates by CLSI agar dilution method in presence of clavulanate; type: functional; in short: as §2
Bacteroides fragilis [11] = experiment: Antibacterial activity against Bacteroides fragilis assessed as resistant isolates by CLSI agar dilution method; type: functional
Bacteroides fragilis [12] = experiment: Antibacterial activity against Bacteroides fragilis assessed as resistant isolates by CLSI agar dilution method in presence of Tazobactam; type: functional; in short: as §2
[13] = test system: Bacteroides thetaiotaomicron; experiment: Antibacterial activity against beta-lactamase producing Bacteroides thetaiotaomicron assessed as susceptible isolates by CLSI agar dilution method; type: functional
[14] = test system: Bacteroides thetaiotaomicron; experiment: Antibacterial activity against beta-lactamase producing Bacteroides thetaiotaomicron assessed as susceptible isolates by CLSI agar dilution method in presence of Tazobactam; type: functional; in short: as §1
Phocaeicola vulgatus = experiment: Antibacterial activity against beta-lactamase producing Bacteroides vulgatus assessed as susceptible isolates by CLSI agar dilution method; type: functional
Bacteroides uniformis [15] = experiment: Antibacterial activity against beta-lactamase producing Bacteroides uniformis assessed as resistant isolates by CLSI agar dilution method in presence of Tazobactam; type: functional; in short: as §2
Bacteroides caccae [16] = experiment: Antibacterial activity against beta-lactamase producing Bacteroides caccae assessed as susceptible isolates by CLSI agar dilution method in presence of Tazobactam; type: functional; in short: as §1
Fusobacterium mortiferum = experiment: Antibacterial activity against Fusobacterium mortiferum by CLSI agar dilution method; type: functional
[17] = test system: Fusobacterium necrophorum; experiment: Antibacterial activity against Fusobacterium necrophorum by CLSI agar dilution method; type: functional
Fusobacterium nucleatum [18] = experiment: Antibacterial activity against Fusobacterium nucleatum assessed as resistant isolates by CLSI agar dilution method; type: functional
Fusobacterium nucleatum [19] = experiment: Antibacterial activity against Fusobacterium nucleatum by CLSI agar dilution method in presence of Tazobactam; type: functional; in short: as §1
[20] = test system: Fusobacterium necrophorum; experiment: Antibacterial activity against Fusobacterium necrophorum by CLSI agar dilution method in presence of Tazobactam; type: functional; in short: as §1
Prevotella buccae [21] = experiment: Antibacterial activity against Prevotella buccae by CLSI agar dilution method in presence of Tazobactam; type: functional; conditions: Segatella buccae; in short: as §1
Prevotella buccae [22] = experiment: Antibacterial activity against Prevotella buccae assessed as susceptible isolates by CLSI agar dilution method; type: functional, Segatella buccae
Prevotella buccae [23] = experiment: Antibacterial activity against Prevotella buccae assessed as susceptible isolates by CLSI agar dilution method in presence of Tazobactam; type: functional, Segatella buccae; in short: as §1
Prevotella intermedia [24] = experiment: Antibacterial activity against Prevotella intermedia assessed as susceptible isolates by CLSI agar dilution method in presence of Tazobactam; type: functional; in short: as §1
Prevotella intermedia [25] = experiment: Antibacterial activity against Prevotella intermedia assessed as resistant isolates by CLSI agar dilution method in presence of Tazobactam; type: functional; in short: as §2
Clostridium perfringens = experiment: microbe, parasite or virus in culture; type: functional
[26] = test system: Clostridium paraputrificum; experiment: Antibacterial activity against beta-lactamase producing Clostridium paraputrificum by CLSI agar dilution method in presence of Tazobactam; type: functional; in short: as §3
Clostridium septicum [27] = experiment: Antibacterial activity against beta-lactamase producing Clostridium septicum by CLSI agar dilution method in presence of Tazobactam; type: functional; in short: as §3
Clostridium septicum [28] = experiment: Antibacterial activity against beta-lactamase producing Clostridium septicum assessed as susceptible isolates by CLSI agar dilution method; type: functional
[29] = test system: Clostridium paraputrificum; experiment: Antibacterial activity against beta-lactamase producing Clostridium paraputrificum assessed as resistant isolates by CLSI agar dilution method in presence of Tazobactam; type: functional; in short: as §2
[30] = test system: Peptostreptococcus anaerobius; experiment: Antibacterial activity against beta-lactamase producing Peptostreptococcus anaerobius assessed as susceptible isolates by CLSI agar dilution method; type: functional
Parvimonas micra [31] = experiment: Antibacterial activity against beta-lactamase producing Micromonas micros assessed as susceptible isolates by CLSI agar dilution method; type: functional
Parvimonas micra [32] = experiment: Antibacterial activity against beta-lactamase producing Micromonas micros by CLSI agar dilution method in presence of Tazobactam; type: functional; in short: as §3
[33] = test system: Peptoniphilus asaccharolyticus; experiment: Antibacterial activity against beta-lactamase producing Peptoniphilus asaccharolyticus by CLSI agar dilution method; type: functional
[34] = test system: Peptoniphilus asaccharolyticus; experiment: Antibacterial activity against beta-lactamase producing Peptoniphilus asaccharolyticus by CLSI agar dilution method in presence of Tazobactam; type: functional; in short: as §3

CC1(C)S[C@@H]2[C@H](NC(=O)[C@H](N)c3ccc(O)cc3)C(=O)N2[C@H]1C(=O)O [AMOXICILLIN]
Activity (Bacteroides fragilis [1]): 63%
MIC50 (Bacteroides uniformis [2]): 8 µg/mL
MIC90 (Bacteroides uniformis [2]): 32 µg/mL
MIC50 (Bacteroides caccae [3]): 8 µg/mL
MIC90 (Bacteroides caccae [3]): 32 µg/mL
MIC50 (Fusobacterium nucleatum [4]): 2 µg/mL
MIC90 (Fusobacterium nucleatum [4]): 4 µg/mL
Activity (Fusobacterium nucleatum [5]): 89%
Activity [6]: 89%
MIC50 [7]: 4 µg/mL
MIC90 [7]: 16 µg/mL
Activity (Prevotella buccae [8]): 81%
Activity [9]: 6%
Activity (Clostridium tertium): 96%
Activity (Clostridium septicum [10]): 4%

CCN1CCN(C(=O)N[C@@H](C(=O)N[C@@H]2C(=O)N3[C@@H]2SC(C)(C)[C@@H]3C(=O)O)c2ccccc2)C(=O)C1=O [PIPERACILLIN]
Activity (Bacteroides fragilis [11]): 35%
Activity (Bacteroides fragilis [12]): 2%
Activity [13]: 63%
Activity [14]: 93%
Activity (Phocaeicola vulgatus): 35%
Activity (Bacteroides uniformis [15]): 4%
Activity (Bacteroides caccae [16]): 96%
MIC50 (Fusobacterium mortiferum): 2 µg/mL (≈ 3.86 µM)
MIC90 (Fusobacterium mortiferum): 8 µg/mL (≈ 15.5 µM)
MIC50 [17]: 2 µg/mL (≈ 3.86 µM)
MIC90 [17]: 8 µg/mL (≈ 15.5 µM)
Activity (Fusobacterium nucleatum [18]): 10%
MIC50 (Fusobacterium nucleatum [19]): 0.5 µg/mL
MIC90 (Fusobacterium nucleatum [19]): 2 µg/mL
MIC50 [20]: 0.5 µg/mL
MIC90 [20]: 2 µg/mL
MIC (Prevotella buccae [21]): 0.03 µg/mL
MIC50 (Prevotella buccae [21]): 0.03 µg/mL
MIC90 (Prevotella buccae [21]): 1 µg/mL
Activity (Prevotella buccae [22]): 71%
Activity (Prevotella buccae [23]): 100%
Activity (Prevotella intermedia [24]): 100%
Activity (Prevotella intermedia [25]): 0%
MIC50 (Clostridium perfringens): 0.5 µg/mL (≈ 0.966 µM)
MIC90 (Clostridium perfringens): 2 µg/mL (≈ 3.86 µM)
MIC50 [26]: 0.5 µg/mL
MIC90 [26]: 2 µg/mL
MIC50 (Clostridium septicum [27]): 0.5 µg/mL
MIC90 (Clostridium septicum [27]): 2 µg/mL
Activity (Clostridium septicum [28]): 100%
Activity [29]: 0%
Activity [30]: 97%
Activity (Parvimonas micra [31]): 97%
MIC (Parvimonas micra [32]): 0.03 µg/mL
MIC50 (Parvimonas micra [32]): 0.03 µg/mL
MIC90 (Parvimonas micra [32]): 2 µg/mL
MIC50 [33]: 0.12 µg/mL (≈ 0.232 µM)
MIC90 [33]: 8 µg/mL (≈ 15.5 µM)
MIC [34]: 0.03 µg/mL
MIC50 [34]: 0.03 µg/mL
MIC90 [34]: 2 µg/mL
